High-throughput results deposited in PubChem by several laboratories.
HSF-1 act: increases HSF-1 driven luciferase reporter signal | NIH3T3-HGL HSF-1 luciferase reporter, MG132, 8 h; 100% = twice DMSO control signal | activation, % at 9 µM | 300,000 compounds, 1.7% hits | AID 504408;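 active means mean replicate activation of at least 50% with a set share of replicates each reaching 50%; inconclusive means only one of those two conditions met; inactive means mean below 50% and too few replicates reaching it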;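 further: 0% = median of the neutral control wells and 100% = twice that signal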
L major viab: inhibitors of Leishmania major promastigote growth | inhibition, % at 10 µM | 200,000 compounds, 9% hits | Leishmania major promastigotes, resazurin fluorescence viability; in the data active means inhibition above about 50%;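 further: promastigotes grown with compound for 44 hours at 28 °C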
HSF1 inh: HSF1 inhibition; NIH3T3-HGL HSE-luciferase, MG132-induced, luminescence 8 h; active compounds read low; activity change, negative = inhibition, % at 7.5 µM (by protocol); 300,000 compounds, 0.77% hits; AID 2098;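 active means more than half of replicate wells show activity change below -50%, luminescence cut by over half; inconclusive means some wells, but at most half, below -50%; inactive means no replicate well below -50%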;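 further: luciferase reports HSF-1 transcriptional activity via heat shock element; 0% = median of DMSO wells and -100% = zero luminescence signal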
T cruzi repl: blocks replication of Trypanosoma cruzi | AID 1885 | T. cruzi beta-gal in NIH3T3, luminescence, 90 h | inhibition, % (concentration not given with the values) | 300,000 compounds, 1.4% hits;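 active means mean inhibition across valid replicates above about 55%, limit read from the data; inconclusive means mean below that limit but half or more replicates reach it; inactive means mean below it, under half of replicates reach it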;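 further: signal also drops with host cell toxicity which is not excluded here; 0% = plate median of DMSO wells and 100% = zero luminescence signal; higher percent means less beta-gal luminescence so fewer parasites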
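System: mouse NIH/3T3 fibroblasts infected with β-gal-expressing T. cruzi Tulahuen C4 / Input: NIH/3T3 cells, 5,000 per well / Buffer or medium: Low-serum DMEM with 2% FBS / Probe or stimulus: 5000 reporter trypomastigotes per well / Schedule: ≥90 h infection period, 3 h prior cell attachment / Measured by: GalScreen luminescence, 60 min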
Hsp70 activator: transcriptional activators of Hsp70. HeLa Hsp70 promoter luciferase reporter, luminescence; scaled: vehicle 0, proteasome-inhibitor control 100%. activation, % at 10 µM. 200,000 compounds, 0.04% hits. AID 1203;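 active means activation above the mean across all tested compounds plus 3 SD, cutoff set per campaign, cut at about 5.5% in these data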;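 further: 100% = MG132 at 30 µM as the positive control and 0% = DMSO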
* hit, by the source's call; ? = inconclusive; / = not tested or not shown. Only a selection was taken, and hits are over-represented in it overall.

SMILES	HSF-1 act	L major viab	HSF1 inh	T cruzi repl	Hsp70 activator
O=C(Cc1ncc(C(F)(F)F)cc1Cl)NNc1cccc(F)n1	-2.6	/	1.5	-1.7	/
O=C(NCc1cccs1)c1ccc(CS(=O)Cc2cccc(Cl)c2)o1 (stereo not given)	-4.6	/	-2.3	7.9	/
CC(C)(CO)Nc1nc(N2CCCC2)nc(N2CCCC2)n1	0.7	100.0*	-6.7	4.0	-0.4
CN(CC1CCCO1)S(=O)(=O)c1ccc(C(=O)Nc2ccccc2F)cc1 (stereo not given)	1.5	/	3.9	-11.6	/
CSc1c(C#N)sc(=S)n1-c1ccc(C)cc1	5.8	27.4	-13.5	-5.8	-0.1
COc1cc2c(cc1OC)CN(C(=S)Nc1ccc(OC(F)F)cc1)CC2	/	-1.3	/	/	-0.1
O=C(CCCc1c[nH]c2ccccc12)Nc1ccc2ccccc2c1	25.9	51.8*	10.3	2.7	-0.3
CCC1CCCN1Cn1cnc2c([nH]c3ccc(OC)cc32)c1=O (stereo not given)	32.4	66.1*	6.0	44.6	-0.4
NC(=S)N/N=C\c1ccccc1OCc1ccccc1	11.4	67.9*	3.5	55.0*	-0.4
Cc1ncc(CN2CCCC(C(=O)Nc3ccc(-n4ccnc4C)cc3)C2)cn1 (stereo not given)	-5.4	/	-2.1	-11.0	/
CCn1c(CSCc2ccc(Cl)cc2)nnc1SCC(=O)Nc1cccc(C(=O)O)c1	/	-7.0	/	/	-0.1
Cc1cccc(OCCCCCn2ccnc2)c1	28.7	99.7*	1.4	57.5*	-0.2
CC(C)Cc1nnc(NC(=O)CCC(=O)NC2CCCc3ccccc32)s1 (stereo not given)	-24.3	96.2*	-6.2	-8.2	-0.3
N#C/C(=C/c1ccc(CNS(=O)(=O)c2ccccc2)o1)C(N)=O	-8.0	50.8*	0.5	-13.7	-0.4
O=C(Cn1ccc(C(F)(F)F)n1)N/N=C/c1ccc(N2CCOCC2)cc1	0.2	-5.3	-7.8	0.4	-0.2
CC(C)(C)Nc1nc(OCC#N)nc(N2CCCCC2)n1	7.4	35.3	0.9	15.7	-0.1
Oc1ccc(Cl)cc1C=Nc1ccc2c3c(cccc13)CC2	4.3	84.3*	3.0	1.2	-0.3
Cc1cc2ncc(-c3ccccc3)nc2cc1C	39.9	/	7.6	-6.0	/
CC(Sc1cccc(C(F)(F)F)c1)C(=O)NC(N)=O (stereo not given)	8.6	/	6.2	-2.9	/
CCNC(=S)N(Cc1ccco1)Cc1cc2cc(OCC)ccc2[nH]c1=O	70.7*	33.1	41.0	11.8	-0.1
CCOC(=O)c1c(NC(=O)c2ccco2)n(C2CCCCC2)c2nc3ccccc3nc12	78.3*	99.7*	50.2	?	-0.3
CCOc1ccc(C(=O)NCCc2cnc[nH]2)cc1	-30.1	/	-5.3	50.2	/
Cc1ccccc1Nc1nc(N)nc(-c2oc3ccccc3c2C)n1	71.9*	/	42.7	56.0*	/
Cc1oc(-c2ccccc2Cl)nc1Cn1cccc1C1=NC(c2ccccc2)CO1 (stereo not given)	18.2	-3.7	9.0	29.2	-0.4
COc1ccccc1CNC(=O)C(NS(=O)(=O)c1ccc2c(c1)OCCO2)C(C)C (stereo not given)	14.4	28.3	-2.0	-1.4	-0.3
SMILES	HSF-1 act	L major viab	HSF1 inh	T cruzi repl	Hsp70 activator
COc1ccc(-c2cn(-c3ccc(Cl)cc3)c3[n+]2CCCCC3)cc1	-7.4	/	-16.9	57.6*	/
O=C(COc1ccc(/C=N/NC(=O)c2cc3ccccc3o2)cc1Br)Nc1ccccc1	49.2	-1.0	25.2	70.0*	0.0
Nc1c(N(CCC2=CCCCC2)C(=O)c2ccc([N+](=O)[O-])o2)c(=O)[nH]c(=O)n1Cc1ccccc1	9.9	/	16.0	66.0*	/
COc1ccc(-c2cc(-c3cccs3)c(C#N)c(SCC(=O)NCc3ccccc3OC)n2)cc1	-15.1	90.6*	-4.6	-7.5	-0.4
CCOc1ccc(-c2cnc(NCc3cccc4ccccc34)n2CCOC)cc1	-87.7	/	-83.3*	72.0*	/
CCn1c(SCC(=O)NCc2ccccc2)nnc1C(CO)NC(=O)c1ccccc1 (stereo not given)	36.0	/	5.2	-15.6	/
CCN1CCN(c2cc(C)c3cc(NC(=O)c4ccc(C)c(C)c4)ccc3n2)CC1	27.4	/	1.7	44.0	/
COc1ccc(/C=C/C(=O)NC(=S)NNC(=O)c2cccnc2)cc1	-1.1	92.7*	-3.0	-12.9	-0.1
CCCCCN(C(=O)CCC(=O)OCc1ccc(C(C)C)cc1)c1c(N)n(CCCC)c(=O)[nH]c1=O	19.1	/	8.0	30.7	/
O=C1c2[nH]nc(-c3ccccc3O)c2C(c2cccc(Cl)c2)N1Cc1ccco1 (stereo not given)	31.1	79.0*	22.3	22.3	-0.3
CN1CCN(C(=O)CCN2C(=O)/C(=C/c3ccccc3Cl)SC2=S)CC1	7.6	100.1*	2.2	10.8	-0.2
O=C(NCC1CC1)C1(S(=O)(=O)c2ccccc2)CC=CC1	-18.8	/	-6.3	-18.1	/
CCOC(=O)/C(C#N)=C/c1cc2ccccc2nc1N1CCOCC1	-17.2	-2.8	-1.2	-5.5	-0.3
CS(=O)(=O)Nc1ccc(C2=NN(C(=O)c3cccc(F)c3)C(c3cccs3)C2)cc1 (stereo not given)	1.3	/	3.1	13.8	/
O=C(COC(=O)Cc1ccc(S(=O)(=O)N2CCOCC2)s1)NCc1ccc(Cl)cc1	2.7	-3.1	1.4	3.4	-0.3
CCn1c2ccccc2c2cc(NC(=O)COC(=O)c3cc(S(N)(=O)=O)c(Cl)cc3Cl)ccc21	-3.9	-1.9	9.6	1.3	-0.2
Cc1ccc2sc(N(CCCN(C)C)C(=O)CN3C(=O)c4ccccc4C3=O)nc2c1C	2.0	2.4	-1.0	57.6*	-0.2
CC(NS(=O)(=O)c1ccccc1)C(=O)Nc1ccc2c(c1)OCCO2 (stereo not given)	6.7	/	-14.9	-6.1	/
CCC(C)Nc1nc(-c2ccccn2)nc2ccccc12 (stereo not given)	-8.4	/	-2.9	64.4*	/
O=C(COC(=O)c1ccccc1[N+](=O)[O-])c1ccc2c(c1)OCO2	-70.1	/	-66.4*	0.4	/
CC(SCc1ccccc1)C(=O)Nc1ccccc1-c1ccccc1 (stereo not given)	0.0	56.9*	-2.4	-8.1	-0.1
COc1ccc(C(=O)N/N=C/c2ccc(OC)c(COc3ccc(F)cc3)c2)cc1	11.2	/	8.1	6.0	/
Cc1cc2nc(-c3ccc(SCC(=O)N4CCN(C(=O)c5ccco5)CC4)nc3)[nH]c2cc1C	20.0	16.7	1.1	-7.7	0.1
CCOc1ccc(Br)cc1S(=O)(=O)Nc1ccc(Cl)c(S(=O)(=O)N(CC)c2ccccc2)c1	40.9	2.4	5.2	5.2	-0.3
Cc1ccccc1N1C(=O)CN(Cc2sccc2C)C1=S	-0.5	92.8*	2.9	-3.9	-0.1
CCOC(=O)C1CCN(Cc2ccc(Cl)c(Cl)c2)CC1	17.5	87.6*	-1.4	-2.8	-0.1
CCOC(=O)Cn1c(=NC(=O)c2ccc([N+](=O)[O-])s2)sc2ccccc21	26.0	79.6*	4.4	51.4	-0.1
c1coc(C2Nc3ccccc3C3OCCC23)c1 (stereo not given)	-11.8	1.7	3.4	-17.1	-0.1
O=C(CO/N=C/c1ccccc1O)N1CCc2ccccc21	-7.9	74.7*	15.1	-11.9	0.0
